ADAM10 inh: inhibitors of human ADAM10. O14672. recombinant ADAM10, EDANS/DABCYL FRET peptide cleavage, 3 h. inhibition, % at 7 µM. 370,000 tested, 0.62% active. AID 720582;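 active = inhibition above a per-campaign cutoff equal to the mean of compounds falling between control-based bounds plus 3 SD, cut at about 20% in these data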
Lipid droplet: hepatic lipid droplet formation modulation; AML12 mouse hepatocytes, oleate lipid droplets, BODIPY imaging; inhibition, % at 6.5 µM; 240,000 tested, 0.4% active; AID 1656;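 active = lipid droplet intensity inhibited by at least 50%, with more than 500 cells counted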
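Assay system: AML12 hepatocytes (mouse) / Also added: 100 µM oleic acid challenge / Times: overnight treatment with compound plus oleate / Detection: high-content imaging of BODIPY-stained droplets and DAPI nuclei / Evaluation: % inhibition of lipid droplet signal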
ADAM17 inh: inhibits human ADAM17 | inhibition, % at 6.95 µM | recombinant ADAM17, EDANS/DABCYL FRET peptide cleavage | AID 720648 | 370,000 tested, 0.83% active | P78536;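 active = inhibition above the mean of compounds lying between control limits plus 3 SD, set per campaign, cut at about 8.5% in these data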
Target sequence (P78536 215-824 limits assumed): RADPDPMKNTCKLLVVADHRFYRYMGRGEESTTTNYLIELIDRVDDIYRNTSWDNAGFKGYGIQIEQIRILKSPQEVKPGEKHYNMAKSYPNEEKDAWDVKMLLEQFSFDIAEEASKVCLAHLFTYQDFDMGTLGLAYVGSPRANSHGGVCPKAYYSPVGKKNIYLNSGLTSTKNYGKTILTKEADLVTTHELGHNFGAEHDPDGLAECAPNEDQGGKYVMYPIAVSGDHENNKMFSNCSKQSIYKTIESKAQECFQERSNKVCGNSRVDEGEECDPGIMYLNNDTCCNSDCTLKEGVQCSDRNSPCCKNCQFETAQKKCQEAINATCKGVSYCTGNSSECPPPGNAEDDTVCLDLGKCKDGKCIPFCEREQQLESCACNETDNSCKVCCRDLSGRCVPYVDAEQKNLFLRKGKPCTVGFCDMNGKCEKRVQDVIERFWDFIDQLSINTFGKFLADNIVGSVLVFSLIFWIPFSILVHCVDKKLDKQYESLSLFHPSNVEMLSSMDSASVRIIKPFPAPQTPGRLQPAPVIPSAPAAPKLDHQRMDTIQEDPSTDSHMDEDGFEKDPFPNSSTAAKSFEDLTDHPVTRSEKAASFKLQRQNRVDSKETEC
V-ATPase pHluor: alters yeast V-ATPase proton transport. S. cerevisiae, pHLuorin cytosolic pH fluorescence. response, % at 10 µM. 350,000 tested, 0.37% active; in the data active = response mostly above about 7.3%, no sharp cut-off; inactive = mostly below about 5.4%; note: actives read high
aDG glyco up: alpha-DG glycosylation activation; Pro5-aDG cells, alpha-DG glycosylation AlphaScreen (IIH6); 0% Pro5, 100% B10-LARGE cell signal; activation, % at 10 µM; 360,000 tested, 0.22% active; AID 624168;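 active = activation of at least 8% versus controls, or a plate z-score of at least 8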;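 note: Pro5 are CHO cells carrying HIG-tagged alpha-DG that lacks glycosylation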
MPTP inh: blocks calcium-induced mitochondrial swelling; isolated mouse mitochondria, Ca2+ swelling absorbance, 30 min; inhibition, % at 10 µM; 360,000 tested, 1.4% active; AID 602449;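 active = inhibition of 50% or more, scaled per plate between neutral and stimulator controls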
ADAM10 confirm: human ADAM10 inhibition, confirmation | inhibition, % at 6.95 µM | AID 743208 | ADAM10 QFRET peptide cleavage, EDANS fluorescence | 2,100 tested, 1% active | shares compounds with ADAM10 inh;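 active = inhibition above about 20% chosen separately for each screening run, limit read from the data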
ADAM17 ctr: counter-screen for ADAM10 exosite inhibitors: inhibitors of human ADAM17. shares compounds with ADAM10 inh. ADAM17 QFRET peptide cleavage, EDANS fluorescence. inhibition, % at 6.95 µM. 2,100 tested, 0.5% active. AID 743214;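 active = mean triplicate inhibition above the solvent-only control wells' mean plus 3 SD, cut at about 12% in these data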
A number is an active result; 0 = inactive; - = not tested or not shown. In the library only some 3.1% were active in any assay of this set; here they are far more common.

SMILES	ADAM10 inh	Lipid droplet	ADAM17 inh	V-ATPase pHluor	aDG glyco up	MPTP inh	ADAM10 confirm	ADAM17 ctr
CCOC(=O)c1c(C)[nH]c(N=Nc2ccccc2)c1C	0	0	0	0	0	0	-	-
COc1ccc(N(CC(O)Cn2cnc3ccccc32)S(=O)(=O)c2ccc(C)cc2)cc1 (stereo unspecified)	22	0	0	0	0	0	0	0
CC1(C)CC(=O)c2c(oc3cc(O)c(O)cc23)C1	21	0	0	0	0	0	0	0
CC1(c2nnnn2Cc2ccccc2)CCSCC(=O)N1Cc1cccs1 (stereo unspecified)	0	-	0	-	-	-	-	-
COC(=O)Nc1ccc(S(=O)(=O)N2CCC(C)CC2)cc1	0	0	0	0	0	0	-	-
Cc1scc(C(=O)NNC(=S)NC(C)c2ccccc2)c1C (stereo unspecified)	27	0	0	0	0	0	0	0
CC1CCN(c2ccc(C(=O)O)cc2NS(=O)(=O)c2cccc3cccnc23)CC1	0	-	0	-	-	-	-	-
COC(=O)[C@]12C[C@H](CC(=O)N3CCC(c4ccccc4)CC3)C(=O)N(Cc3cccc4ccccc34)C1=C[C@H](C1CCCC1)O[C@@H]2C	0	-	0	-	-	-	-	-
CCN(CC)CCNC(=O)c1ccc2c(c1NCCO)C(=O)c1ccccc1C2=O	0	0	0	-	0	0	-	-
C[C@@]12C(=O)N(CCc3c[nH]c4ccccc34)CC(=O)N1[C@H]1c3ccccc3OC[C@@H]1[C@@H]2c1ccccc1	22	-	0	0	0	0	0	0
Cc1ccc(NC(=O)CN(C)C(=O)Cc2ccc(Cl)cc2Cl)cc1	30	0	0	0	0	0	0	0
Cc1ccc(NS(=O)(=O)c2ccc(OCC(=O)Nc3cccc([N+](=O)[O-])c3)c(C)c2)cc1	23	-	0	0	0	0	0	0
CC(C)C[C@H](NC1(C(=O)NCCc2c[nH]c3ccccc23)CCN(C)CC1)C(=O)NCCCc1ccccc1	0	-	0	-	-	-	-	-
C=CCN1[C@H](Cc2ccccc2)COc2cccc(N3CCSCC3)c2S1(=O)=O	0	-	0	-	-	-	-	-
Cc1ccc(NC(=O)OC2CC3CC2[C@H]2CCCCN2C3)cc1C (stereo partly specified)	0	-	0	-	-	-	-	-
Cc1cc(C)nc(N/N=C/c2ccccc2OCc2ccc([N+](=O)[O-])cc2)n1	28	0	0	0	0	0	0	0
Cc1ccc(Cn2cc(CN3[C@H](c4ccccc4)COc4cc(Br)ccc4S3(=O)=O)nn2)cc1	21	-	0	-	-	-	0	0
COc1ccc(CNC(=O)C(c2ccc(C)cc2)N(Cc2cccs2)C(=O)c2ccc3c(c2)OCCO3)cc1 (stereo unspecified)	26	-	0	0	0	0	0	0
Cc1ccccc1N=C/C=C1/C=C(c2ccccc2)OC(C)(C)O1	0	0	0	0	0	0	-	-
Cn1nccc1NC(=O)Nc1cccc(Cl)c1	0	0	0	0	0	0	-	-
CCOc1ccc(-c2nc(N)ncc2Oc2ccccc2Br)c(O)c1	21	0	0	0	0	0	0	0
Cc1cccc(OCc2n[nH]c(=S)n2C2CCCCC2)c1	21	0	0	0	0	0	0	0
Cc1ccc(-c2nnc(SCC(=O)Nc3ccc4c(c3)OCCO4)n2-c2ccc(C)cc2)cc1	0	-	0	-	-	-	-	-
CCN(CC)CCCn1c(C)cc2c(c1=O)C(c1cc(OC)c(OC)cc1OC)C(C#N)=C(N)O2 (stereo unspecified)	0	-	0	0	0	0	-	-
